Data: the M2OR odorant receptor database

Legend:
Conditions in all cases: stereoisomer not certain
OR51D1 (Homo sapiens) = target: T1, OR51D1 (Homo sapiens) (UniProt Q8NGF3)
T1 sequence (whole entry): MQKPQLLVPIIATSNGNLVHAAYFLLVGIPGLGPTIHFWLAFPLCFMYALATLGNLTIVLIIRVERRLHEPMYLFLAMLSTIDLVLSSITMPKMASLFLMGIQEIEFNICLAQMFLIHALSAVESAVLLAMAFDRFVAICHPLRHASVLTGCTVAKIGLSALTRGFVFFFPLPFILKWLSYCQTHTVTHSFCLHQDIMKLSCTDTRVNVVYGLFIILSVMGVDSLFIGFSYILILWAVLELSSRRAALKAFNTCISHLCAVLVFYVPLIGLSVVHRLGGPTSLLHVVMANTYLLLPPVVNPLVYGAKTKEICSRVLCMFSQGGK
Method in brief: (§1)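 Assay methods differ from source to source, frequently being transient luciferase assays in mammalian cell lines. For each receptor–molecule pair, the label responsive (active) applies when the original authors judged the measured signal statistically different from baseline, and non-responsive (inactive) applies otherwise.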

OR51E2 (Homo sapiens) = target: T2, OR51E2 (Homo sapiens) (UniProt Q9H255)
T2 sequence (whole entry): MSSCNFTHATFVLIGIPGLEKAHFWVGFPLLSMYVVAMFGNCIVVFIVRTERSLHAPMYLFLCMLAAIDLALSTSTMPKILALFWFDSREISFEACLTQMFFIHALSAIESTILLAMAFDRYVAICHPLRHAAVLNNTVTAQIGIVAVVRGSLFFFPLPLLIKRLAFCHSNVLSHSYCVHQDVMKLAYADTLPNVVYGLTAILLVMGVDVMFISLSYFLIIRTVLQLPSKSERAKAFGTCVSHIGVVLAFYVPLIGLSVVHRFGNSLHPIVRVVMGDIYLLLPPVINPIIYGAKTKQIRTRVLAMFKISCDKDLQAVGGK
Method in brief: as §1

OR51F1 (Homo sapiens) = target: T3, OR51F1 (Homo sapiens) (UniProt A6NGY5)
T3 sequence (whole entry): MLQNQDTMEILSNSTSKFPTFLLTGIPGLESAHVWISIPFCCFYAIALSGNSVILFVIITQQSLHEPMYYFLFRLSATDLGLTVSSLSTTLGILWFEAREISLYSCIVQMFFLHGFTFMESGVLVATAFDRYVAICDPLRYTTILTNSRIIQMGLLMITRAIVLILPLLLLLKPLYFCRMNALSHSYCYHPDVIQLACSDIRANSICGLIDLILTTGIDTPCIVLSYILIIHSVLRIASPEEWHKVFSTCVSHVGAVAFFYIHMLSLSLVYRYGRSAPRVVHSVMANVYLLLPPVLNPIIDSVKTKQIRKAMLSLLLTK
Method in brief: as §1

OR51F2 (Homo sapiens) = target: T4, OR51F2 (Homo sapiens) (UniProt Q8NH61)
T4 sequence (whole entry): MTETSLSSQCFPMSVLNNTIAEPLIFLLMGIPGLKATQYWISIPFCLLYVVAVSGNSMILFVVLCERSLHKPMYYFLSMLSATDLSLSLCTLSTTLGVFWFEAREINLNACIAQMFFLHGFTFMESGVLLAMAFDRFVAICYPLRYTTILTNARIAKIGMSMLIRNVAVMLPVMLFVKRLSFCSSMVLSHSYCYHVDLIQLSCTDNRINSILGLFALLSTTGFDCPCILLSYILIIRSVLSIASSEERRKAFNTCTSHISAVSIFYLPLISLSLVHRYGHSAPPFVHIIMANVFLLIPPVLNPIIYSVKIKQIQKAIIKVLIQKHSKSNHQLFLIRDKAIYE
Method in brief: as §1

OR51G1 (Homo sapiens) = target: T5, OR51G1 (Homo sapiens) (UniProt Q8NGK1)
T5 sequence (whole entry): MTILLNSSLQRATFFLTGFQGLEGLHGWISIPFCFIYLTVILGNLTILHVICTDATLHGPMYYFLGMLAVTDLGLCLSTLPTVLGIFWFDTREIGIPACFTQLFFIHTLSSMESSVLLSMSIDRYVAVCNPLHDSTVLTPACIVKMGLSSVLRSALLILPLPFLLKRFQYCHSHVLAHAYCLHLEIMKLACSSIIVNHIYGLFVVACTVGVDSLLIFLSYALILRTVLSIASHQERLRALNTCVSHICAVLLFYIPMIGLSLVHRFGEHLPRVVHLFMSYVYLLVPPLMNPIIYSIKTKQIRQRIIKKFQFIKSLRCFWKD
Method in brief: as §1

OR51G2 (Homo sapiens) = target: T6, OR51G2 (Homo sapiens) (UniProt Q8NGK0)
T6 sequence (whole entry): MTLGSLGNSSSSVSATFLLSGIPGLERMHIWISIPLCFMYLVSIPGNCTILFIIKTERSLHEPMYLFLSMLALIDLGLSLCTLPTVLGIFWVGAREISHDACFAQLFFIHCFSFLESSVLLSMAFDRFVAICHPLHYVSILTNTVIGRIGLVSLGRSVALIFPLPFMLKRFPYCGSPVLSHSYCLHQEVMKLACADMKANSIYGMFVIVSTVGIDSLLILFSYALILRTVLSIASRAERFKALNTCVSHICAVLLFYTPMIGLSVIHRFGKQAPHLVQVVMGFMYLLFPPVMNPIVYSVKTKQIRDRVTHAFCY
Method in brief: as §1

OR51H1 (Homo sapiens) = OR51H1 (Homo sapiens) (UniProt Q8NH63)
Method in brief: as §1

OR51I1 (Homo sapiens) = target: T7, OR51I1 (Homo sapiens) (UniProt Q9H343)
T7 sequence (whole entry): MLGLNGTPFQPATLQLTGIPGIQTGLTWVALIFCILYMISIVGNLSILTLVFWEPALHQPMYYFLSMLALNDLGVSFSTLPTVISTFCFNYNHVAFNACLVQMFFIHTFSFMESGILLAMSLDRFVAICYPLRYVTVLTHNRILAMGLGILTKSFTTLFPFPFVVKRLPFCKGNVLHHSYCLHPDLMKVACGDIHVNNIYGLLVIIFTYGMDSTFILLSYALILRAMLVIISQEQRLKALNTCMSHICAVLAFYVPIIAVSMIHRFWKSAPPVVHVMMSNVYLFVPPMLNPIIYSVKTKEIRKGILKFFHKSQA
Method in brief: as §1

OR51I2 (Homo sapiens) = target: T8, OR51I2 (Homo sapiens) (UniProt Q9H344)
T8 sequence (whole entry): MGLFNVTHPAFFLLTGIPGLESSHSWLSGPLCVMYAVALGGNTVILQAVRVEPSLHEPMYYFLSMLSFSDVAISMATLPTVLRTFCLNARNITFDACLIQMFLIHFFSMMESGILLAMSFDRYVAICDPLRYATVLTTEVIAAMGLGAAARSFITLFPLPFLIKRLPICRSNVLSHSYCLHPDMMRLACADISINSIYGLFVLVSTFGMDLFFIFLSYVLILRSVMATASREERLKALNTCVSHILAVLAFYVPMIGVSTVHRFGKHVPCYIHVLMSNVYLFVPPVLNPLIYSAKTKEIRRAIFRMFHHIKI
Method in brief: as §1

OR51J1 (Homo sapiens) = target: T9, OR51J1 (Homo sapiens) (UniProt Q9H342)
T9 sequence (whole entry): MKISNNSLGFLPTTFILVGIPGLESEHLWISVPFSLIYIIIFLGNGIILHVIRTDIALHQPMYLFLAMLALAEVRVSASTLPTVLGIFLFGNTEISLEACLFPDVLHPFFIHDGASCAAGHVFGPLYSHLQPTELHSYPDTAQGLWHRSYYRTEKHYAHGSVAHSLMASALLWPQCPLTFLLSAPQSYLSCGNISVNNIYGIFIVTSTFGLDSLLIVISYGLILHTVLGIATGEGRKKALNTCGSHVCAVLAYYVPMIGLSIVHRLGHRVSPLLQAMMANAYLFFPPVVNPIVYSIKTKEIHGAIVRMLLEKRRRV
Method in brief: as §1

OR51L1 (Homo sapiens) = target: T10, OR51L1 (Homo sapiens) (UniProt Q8NGJ5)
T10 sequence (whole entry): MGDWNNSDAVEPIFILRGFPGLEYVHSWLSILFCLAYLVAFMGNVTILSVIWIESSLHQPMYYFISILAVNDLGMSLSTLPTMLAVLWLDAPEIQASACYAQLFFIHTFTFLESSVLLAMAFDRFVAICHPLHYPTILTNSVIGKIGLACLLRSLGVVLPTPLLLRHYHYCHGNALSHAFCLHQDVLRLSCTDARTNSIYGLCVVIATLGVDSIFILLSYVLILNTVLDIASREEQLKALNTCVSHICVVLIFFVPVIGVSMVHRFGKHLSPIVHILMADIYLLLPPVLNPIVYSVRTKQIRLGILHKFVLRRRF
Method in brief: as §1

OR51M1 (Homo sapiens) = target: T11, OR51M1 (Homo sapiens) (UniProt Q9H341)
T11 sequence (whole entry): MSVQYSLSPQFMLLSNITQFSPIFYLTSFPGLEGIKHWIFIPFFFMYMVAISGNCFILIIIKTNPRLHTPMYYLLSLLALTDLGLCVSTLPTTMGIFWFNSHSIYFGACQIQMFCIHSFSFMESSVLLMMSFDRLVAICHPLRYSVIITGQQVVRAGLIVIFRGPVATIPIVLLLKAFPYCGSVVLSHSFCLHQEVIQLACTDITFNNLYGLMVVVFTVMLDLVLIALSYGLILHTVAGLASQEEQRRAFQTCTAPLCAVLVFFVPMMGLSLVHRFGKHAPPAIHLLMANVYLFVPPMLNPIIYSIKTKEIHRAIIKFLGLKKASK
Method in brief: as §1

OR51Q1 (Homo sapiens) = target: T12, OR51Q1 (Homo sapiens) (UniProt Q8NH59)
T12 sequence (whole entry): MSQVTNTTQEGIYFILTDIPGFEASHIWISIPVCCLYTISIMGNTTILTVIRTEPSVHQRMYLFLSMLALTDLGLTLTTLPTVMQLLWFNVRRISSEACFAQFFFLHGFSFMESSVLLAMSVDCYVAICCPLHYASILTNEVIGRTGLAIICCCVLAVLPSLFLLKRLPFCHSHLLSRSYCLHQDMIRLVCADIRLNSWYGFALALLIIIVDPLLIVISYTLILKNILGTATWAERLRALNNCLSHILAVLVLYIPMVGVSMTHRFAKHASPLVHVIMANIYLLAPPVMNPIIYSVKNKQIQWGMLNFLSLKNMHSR
Method in brief: as §1

OR51S1 (Homo sapiens) = target: T13, OR51S1 (Homo sapiens) (UniProt Q8NGJ8)
T13 sequence (whole entry): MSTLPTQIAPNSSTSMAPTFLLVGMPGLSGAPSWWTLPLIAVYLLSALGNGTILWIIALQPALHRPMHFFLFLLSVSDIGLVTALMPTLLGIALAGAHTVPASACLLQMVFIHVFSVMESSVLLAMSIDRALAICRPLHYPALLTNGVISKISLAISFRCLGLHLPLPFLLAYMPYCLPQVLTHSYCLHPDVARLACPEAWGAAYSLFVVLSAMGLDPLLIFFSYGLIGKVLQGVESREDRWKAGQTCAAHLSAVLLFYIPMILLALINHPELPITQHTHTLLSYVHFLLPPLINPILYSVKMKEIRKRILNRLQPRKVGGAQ
Method in brief: as §1

OR51T1 (Homo sapiens) = target: T14, OR51T1 (Homo sapiens) (UniProt Q8NGJ9)
T14 sequence (whole entry): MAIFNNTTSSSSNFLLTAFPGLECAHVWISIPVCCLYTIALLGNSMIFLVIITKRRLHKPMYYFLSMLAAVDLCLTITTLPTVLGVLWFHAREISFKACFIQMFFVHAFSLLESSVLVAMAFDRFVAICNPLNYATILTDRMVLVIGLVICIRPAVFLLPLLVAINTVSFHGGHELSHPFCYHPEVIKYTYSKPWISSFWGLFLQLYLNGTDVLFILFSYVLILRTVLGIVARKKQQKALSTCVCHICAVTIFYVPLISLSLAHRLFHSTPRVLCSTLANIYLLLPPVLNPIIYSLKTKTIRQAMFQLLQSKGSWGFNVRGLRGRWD
Method in brief: as §1

OR51V1 (Homo sapiens) = target: T15, OR51V1 (Homo sapiens) (UniProt Q9H2C8)
T15 sequence (whole entry): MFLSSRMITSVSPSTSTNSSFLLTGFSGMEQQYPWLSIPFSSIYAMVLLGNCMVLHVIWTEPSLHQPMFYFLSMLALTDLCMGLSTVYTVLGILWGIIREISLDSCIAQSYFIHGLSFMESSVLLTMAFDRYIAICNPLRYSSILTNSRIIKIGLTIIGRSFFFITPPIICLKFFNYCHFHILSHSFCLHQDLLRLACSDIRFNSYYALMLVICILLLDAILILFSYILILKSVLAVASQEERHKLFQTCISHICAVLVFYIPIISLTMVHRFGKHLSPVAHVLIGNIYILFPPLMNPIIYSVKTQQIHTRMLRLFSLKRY
Method in brief: as §1

OR52A1 (Homo sapiens) = target: T16, OR52A1 (Homo sapiens) (UniProt Q9UKL2)
T16 sequence (whole entry): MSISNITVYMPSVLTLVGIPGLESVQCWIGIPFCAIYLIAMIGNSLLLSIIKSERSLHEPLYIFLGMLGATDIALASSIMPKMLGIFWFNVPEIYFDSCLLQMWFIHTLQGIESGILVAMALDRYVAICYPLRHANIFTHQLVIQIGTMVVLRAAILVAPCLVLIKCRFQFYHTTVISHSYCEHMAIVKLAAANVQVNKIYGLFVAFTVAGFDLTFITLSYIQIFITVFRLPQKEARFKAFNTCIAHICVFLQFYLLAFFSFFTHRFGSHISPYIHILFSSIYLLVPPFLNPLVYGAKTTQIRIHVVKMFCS
Method in brief: as §1

OR52A4P (Homo sapiens) = target: T17, OR52A4P (Homo sapiens) (UniProt A6NMU1)
T17 sequence (whole entry): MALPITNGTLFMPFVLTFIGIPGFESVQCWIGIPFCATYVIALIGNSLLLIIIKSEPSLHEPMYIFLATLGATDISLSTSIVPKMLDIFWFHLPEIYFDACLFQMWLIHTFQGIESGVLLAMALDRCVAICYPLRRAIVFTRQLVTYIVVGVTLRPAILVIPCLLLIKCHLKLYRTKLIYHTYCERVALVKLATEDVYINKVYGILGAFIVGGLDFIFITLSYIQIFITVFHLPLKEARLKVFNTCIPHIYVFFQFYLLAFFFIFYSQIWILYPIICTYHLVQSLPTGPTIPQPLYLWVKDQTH
Method in brief: as §1

Measured: odorant receptor agonist call

Sequence of OR51H1 (Homo sapiens) (Q8NH63 whole entry): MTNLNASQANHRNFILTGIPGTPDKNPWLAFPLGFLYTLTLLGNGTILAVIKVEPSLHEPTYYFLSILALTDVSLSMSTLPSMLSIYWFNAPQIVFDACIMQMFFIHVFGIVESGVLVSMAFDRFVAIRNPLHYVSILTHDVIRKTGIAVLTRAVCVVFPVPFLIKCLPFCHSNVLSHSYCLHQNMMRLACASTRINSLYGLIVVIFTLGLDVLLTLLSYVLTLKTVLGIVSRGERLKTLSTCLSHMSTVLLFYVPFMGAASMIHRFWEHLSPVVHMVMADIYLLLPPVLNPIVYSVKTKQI

CC1CCCCCCCCCCCCC(=O)C1 (stereo not drawn)
inactive: all assays above
